The record followed here is ChEMBL document CHEMBL2311361, “Diminutive effect on T and B-cell proliferation of non-cytotoxic α-santonin derived 1,2,3-triazoles: a report” (Eur J Med Chem, 2013).

Data set [1] can be described thus: Cytotoxicity against in Balb/c mouse B cells at 10^-6 M after 48 hrs by MTT assay. The class given is cell-based. The following applies: 1 µM. Summed up: (§1)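 Spleens taken aseptically from Balb/c mice (18–22 g). Single-cell suspension made in incomplete RPMI, RBCs lysed with Tris-ammonium chloride, cells washed, resuspended in complete RPMI and checked for viability by trypan blue. Cells seeded at 1 × 10⁶ cells/mL. Compounds in DMSO tested at 1×10⁻⁴, 1×10⁻⁵ and 1×10⁻⁶ M, 48 h, 37 °C, 5% CO₂.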

Data set [2] is described as follows: Cytotoxicity against in Balb/c mouse B cells at 10^-5 M after 48 hrs by MTT assay. The data set is classed as cell-based. The settings on record: 10 µM. In outline: as §1
(Tetrazolium assays rely on reduction of a dye to a coloured formazan, in cell work by metabolically active cells.)

Data set [3] in a line: Cytotoxicity against in Balb/c mouse T cells at 10^-6 M after 48 hrs by MTT assay. The following applies: t-cell, 1 µM. The class given is cell-based. In outline: as §1
A short description of data set [4]: Cytotoxicity against in Balb/c mouse T cells at 10^-5 M after 48 hrs by MTT assay. The settings on record: t-cell, 10 µM. The class given is cell-based. Summed up: as §1
Data set [5] can be described thus: Cytotoxicity against in Balb/c mouse T cells at 10^-4 M after 48 hrs by MTT assay. The data set is classed as cell-based. The settings on record: t-cell, 100 µM. Summed up:
as §1

Data set [6] can be described thus: Cytotoxicity against in Balb/c mouse B cells at 10^-4 M after 48 hrs by MTT assay. The settings on record: 100 µM. The class given is cell-based. Summed up:
as §1

The nature of data set [7]: Immunostimulant activity in Balb/c mouse T cells assessed as inhibition of concanavalin A-induced cell proliferation at 10^-5 M after 48 hrs by MTT assay. The class given is functional. In outline: as §1
Data set [8] can be described thus: Immunosuppressive activity in Balb/c mouse B cells assessed as inhibition of LPS-induced cell proliferation at 10^-6 M after 48 hrs by MTT assay. The class given is functional. In outline:
as §1

The nature of data set [9]: Immunosuppressive activity in Balb/c mouse B cells assessed as inhibition of LPS-induced cell proliferation at 10^-5 M after 48 hrs by MTT assay. The data set is classed as functional. In outline:
as §1

Data set [10] can be described thus: Immunosuppressive activity in Balb/c mouse B cells assessed as inhibition of LPS-induced cell proliferation at 10^-4 M after 48 hrs by MTT assay. The data set is classed as functional. In outline: as §1
Data set [11] can be described thus: Immunosuppressive activity in Balb/c mouse T cells assessed as inhibition of concanavalin A-induced cell proliferation at 10^-6 M after 48 hrs by MTT assay. The data set is classed as functional. The following applies: Mus musculus, Balb/c, T-cell, 48 h. In outline: as §1
Data set [12] in a line: Immunosuppressive activity in Balb/c mouse T cells assessed as inhibition of concanavalin A-induced cell proliferation at 10^-4 M after 48 hrs by MTT assay. The class given is functional. In outline: as §1
Data set [13] in a line: Immunosuppressive activity in Balb/c mouse T cells assessed as inhibition of concanavalin A-induced cell proliferation at 10^-5 M after 48 hrs by MTT assay. The class given is functional. Summed up:
as §1

Data set [14] in a line: Immunostimulant activity in Balb/c mouse T cells assessed as inhibition of concanavalin A-induced cell proliferation at 10^-4 M after 48 hrs by MTT assay. The following applies: Mus musculus, Balb/c, T-cell, 48 h. The class given is functional. In outline: as §1

What is called inhibition is the change of the read-out against control, counted positive when it falls. Regarding `CC1=C2[C@H]3OC(=O)[C@@H](C)[C@@H]3CC[C@@]2(C)C=CC1=O` [SANTONIN], the Activity entry in data set [1], in [2], in [3], in data set [4], in [5] and in data set [6] was “Non-toxic” each time. The inhibition at 10 µM came to 3.65% in data set [7] and 25.6% in data set [9]. The inhibition at 1 µM in data set [8] was 23.1%; in [11], -40.2%. The inhibition at 100 µM in [10] is -36.8%; in data set [12], -6.09%.

Regarding `Cc1cc(OCc2cnnn2-c2ccc(C=O)cc2)c(C)c2c1CC[C@H]1[C@H](C)C(=O)O[C@@H]21`, the Activity entry in [1], in data set [2], in [3], in data set [4], in [5] and in data set [6] was “Non-toxic” in each case. For the same molecule, the inhibition at 1 µM in data set [8] stood at 24.2%; in [11] it was 5.83%. Further, the inhibition at 10 µM in data set [9] was found to be 22.5%; in [13] it was 6.66%. Further, the values for the inhibition at 100 µM in data set [10] and in [12] were 35% and 20.8%, respectively.

Turning to `Cc1cc(OCc2cnnn2-c2cccc(I)c2)c(C)c2c1CC[C@H]1[C@H](C)C(=O)O[C@@H]21`, the Activity result in data set [1], in data set [2], in data set [3], in [4], in [5] and in data set [6] was “Non-toxic” in each case. The inhibition at 1 µM in data set [8] and in [11] was 15.8% throughout. The inhibition at 10 µM in [9] and in data set [13] was 20% throughout. For the same molecule, the inhibition at 100 µM in [10] turned out to be 15.8%; in data set [12] it was 3.15%.

Take `Cc1cc(OCc2cnnn2-c2cccc(O)c2)c(C)c2c1CC[C@H]1[C@H](C)C(=O)O[C@@H]21`: the Activity result in [1] was “Toxic”; in [2] it was “Non-toxic”; in [3] it was “Toxic”; in data set [4], “Non-toxic”; in data set [5], “Non-toxic”; in data set [6], “Non-toxic”. In addition, the inhibition at 10 µM was 22.5% in data set [7] and 7.5% in data set [9]. In addition, the inhibition at 1 µM in [8] amounted to 19.2%; in data set [11], 5.83%. The results for the inhibition at 100 µM in data set [10] and in data set [12] were 9.16% and 10%, respectively.

`Cc1cc(OCc2cnnn2-c2c(Br)ccc(I)c2F)c(C)c2c1CC[C@H]1[C@H](C)C(=O)O[C@@H]21`: the Activity entry in [1], in [2], in [3], in data set [4], in data set [5] and in data set [6] was “Non-toxic” each time. For the same molecule, the inhibition at 1 µM in data set [8] was 8.57%. Moreover, the inhibition at 10 µM in [9] came to 50%. Besides, the inhibition at 100 µM in [10] was found to be 11.4%.

Turning to `Cc1cc(OCc2cnnn2-c2cccc(C(N)=O)c2)c(C)c2c1CC[C@H]1[C@H](C)C(=O)O[C@@H]21`, the Activity entry in data set [1], in [2], in data set [3], in data set [4], in [5] and in data set [6] was “Non-toxic” each time. Also, the inhibition at 1 µM in data set [8] came out at 44.2%; in data set [11] it was 28.4%. The inhibition at 10 µM in [9] is 36.8%; in data set [13], 29.5%. Also, the inhibition at 100 µM was found to be 8.42% in [10] and 6.31% in data set [12].

For the molecule `Cc1ccc(I)cc1-n1nncc1COc1cc(C)c2c(c1C)[C@@H]1OC(=O)[C@@H](C)[C@@H]1CC2`, the Activity result in [1], in data set [2], in [3], in data set [4], in data set [5] and in data set [6] was “Non-toxic” throughout. Besides, the inhibition at 1 µM in [8] was 34.7%; in [11], 15.8%. In addition, the inhibition at 10 µM in [9] was 14.7%; in data set [13], 20%. Also, the results for the inhibition at 100 µM in data set [10] and in data set [12] were 16.8% and 15.8%, respectively.

In the case of `Cc1cc(OCc2cnnn2-c2cccc(Br)c2COc2cccc(Br)c2)c(C)c2c1CC[C@H]1[C@H](C)C(=O)O[C@@H]21`, the Activity result in data set [1] is given as “Toxic”; in data set [2], “Non-toxic”; in data set [3], “Toxic”; in data set [4], “Non-toxic”; in data set [5], “Non-toxic”; in data set [6], “Non-toxic”. In addition, the inhibition at 100 µM came out at 2.5% in data set [14] and 17.5% in data set [10]. For the same molecule, the inhibition at 1 µM in data set [8] worked out at 24.2%; in [11], 14.2%. For the same molecule, the inhibition at 10 µM in [9] is 16.7%.

For `Cc1cc(OCc2cnnn2-c2ccc3c(c2)OCO3)c(C)c2c1CC[C@H]1[C@H](C)C(=O)O[C@@H]21`, the Activity result in data set [1], in data set [2], in data set [3], in data set [4], in data set [5] and in data set [6] was “Non-toxic” in each case. For the same molecule, the inhibition at 1 µM is 14.7% in [8] and 29.5% in data set [11]. Further, the inhibition at 10 µM in data set [9] turned out to be 50.5%; in data set [13], 45.3%. Moreover, the figures for the inhibition at 100 µM in [10] and in data set [12] were 32.6% and 29.5%, respectively.

In the case of `COc1cc(-n2nncc2COc2cc(C)c3c(c2C)[C@@H]2OC(=O)[C@@H](C)[C@@H]2CC3)cc(OC)c1OC`, the Activity result in data set [1], in data set [2], in data set [3], in data set [4], in [5] and in data set [6] was “Non-toxic” each time. The inhibition at 1 µM in data set [8] is 16.8%; in [11], 20%. Also, the figures for the inhibition at 10 µM in data set [9] and in data set [13] were 26.3% and 14.7%, respectively. Besides, the inhibition at 100 µM in data set [10] stood at 14.7%; in [12], 16.8%.

Consider `COc1ccc2cc(-n3nncc3COc3cc(C)c4c(c3C)[C@@H]3OC(=O)[C@@H](C)[C@@H]3CC4)ccc2c1`, for which the Activity result in [1], in [2], in [3], in [4], in data set [5] and in [6] was “Non-toxic” each time. The inhibition at 1 µM was found to be 25.6% in [8] and 93.9% in [11]. In addition, the results for the inhibition at 10 µM in [9] and in [13] were 94% and 95.1%, respectively. Also, the inhibition at 100 µM in data set [10] is 28.2%; in [12], 93.9%.
